Read-outs that look alike come from different tables or passages of the source.
Legend:
[1] = cited from earlier work
[2] = system: patients with GA secondary to AMD (GA lesion area, study eye); assay: Dose-response model of GA lesion area, pooled FILLY, OAKS and DERBY data; assay type: in vivo, human; conditions: point estimate
Method in brief: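 Study eyes were randomized 2:2:1:1 to a 100 μL intravitreal injection of test compound 15 mg monthly or EOM, or sham monthly or EOM, for ≤24 months. GA lesion area was measured by fundus autofluorescence. A linear-with-time disease progression model with covariates was built from sham and untreated fellow eyes. Step-function drug effects per regimen were fitted in NONMEM.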

[3] = system: patients with GA secondary to AMD (GA lesion area); conditions: phase III OAKS and DERBY combined, cited from earlier work
[4] = Prevalence of serum antidrug antibodies in FILLY, OAKS and DERBY; assay type: in vivo, human; conditions: detectable at baseline or at any time during the study
[5] = system: patients with GA secondary to AMD (GA lesion area); conditions: phase II FILLY, cited from earlier work
[6] = cited from earlier work; remark: listed apart in the source

Question: Which “model-predicted steady-state serum maximal concentration, geometric mean” value ([1]; patients with GA, 15 mg intravitreal EOM, CV 58.1%) does the source give for pegcetacoplan here?
Answer: Its value is 1.5 µg/mL.

Question: What about the “accumulation from first dose to steady-state, ratio of geometric mean exposure” value ([1]; serum or vitreous humor) of the same substance?
Answer: Its value is 1.10–1.50.

Question: What about the “model-predicted rate of disease progression (GA lesion growth rate) relative to sham” value ([2]; pegcetacoplan 15 mg intravitreal EOM, 95% CI 0.78, 0.87) of the same substance?
Answer: The value was 0.83 fold.

Question: And the “model-predicted rate of disease progression (GA lesion growth rate) relative to sham” value ([2]; pegcetacoplan 15 mg intravitreal monthly, 95% CI 0.75, 0.84)?
Answer: Its value is 0.80 fold.

Question: And the “reduction in GA lesion area growth compared with sham treatment” value (from here on “reduction in GA lesion area growth”) ([3]; EOM)?
Answer: The value was 24%.

Question: And the “reduction in GA lesion area growth” value ([3]; monthly)?
Answer: The value was 30%.

Question: What about the “prevalence of serum antidrug antibodies against the PEG moiety” value [4] of the same substance?
Answer: The value was 67%.

Question: What about the “prevalence of serum antidrug antibodies against the peptide moiety” value [4] of the same substance?
Answer: The value was 5%.

Question: And the “reduction in GA lesion area growth” value ([5]; EOM)?
Answer: The value was 20%.

Question: And the “reduction in GA lesion area growth” value ([5]; monthly)?
Answer: The value was 29%.

Question: What about the “average exposure relative to reference body weight 70 kg” value ([6]; 5th percentile of body weight (53 kg), higher, 90% CI 1.16-1.23) of the same substance?
Answer: The value was 1.20 fold.

Question: What about the “average exposure relative to reference body weight 70 kg” value ([6]; 95th percentile of body weight (94 kg), lower, 90% CI 0.800-0.853) of the same substance?
Answer: The value was 0.827 fold.

Question: What about the “effective elimination half-life, median (interquartile range)” value ([6]; patients with paroxysmal nocturnal hemoglobinuria) of the same substance?
Answer: Its value is 8.6 (6.9–11.0) days.

Question: What about the “clearance, predicted geometric mean” value ([6]; population PK model, 11 clinical studies, CV 30%) of the same substance?
Answer: Its value is 0.36 L/day.
